Source: ChEMBL document CHEMBL1154279, “Cytotoxic compounds from the stems of Cinnamomum tenuifolium” (J Nat Prod, 2009)

Legend:
LNCaP = experiment: Cytotoxicity against human LNCAP cells after 72 hrs by XTT assay; assay type: functional, cell-based; conditions: 24 h, in the assay text read “after 24 hrs” for “after 72 hrs”
Outline: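 Prostate cancer cells in RPMI-1640 with 10% FBS, 37 °C, 5% CO2, grown to 70–80% confluence and treated at 0.1–100 µM for 24, 48 and 72 h. XTT labeling for 4 h at 37 °C, absorbance 450 nm (reference 650 nm) against control wells. IC50 derived from the mean of eight wells; taxol and cisplatin served as positive controls.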

DU-145 = experiment: Cytotoxicity against human DU145 cells after 72 hrs by XTT assay; assay type: functional, cell-based; conditions: DU-145, 24 h, in the assay text read “after 24 hrs” for “after 72 hrs”

| SMILES | IC50 (LNCaP) [µM] | IC50 (DU-145) [µM] |
| --- | --- | --- |
| C=C1OC(=O)/C(=C\CCCCCCCCCCCCC)[C@@H]1O [OBTUSILACTONE A] | 36.4 | 68.4 |
| C=C1OC(=O)/C(=C/CCCCCCCCCCCCCCCCCCCCCCCCCC)[C@@H]1O [ISOTENUIFOLIDE] | 42.7 | 84.1 |
| C=C1C=C(C(CCCCCCCCCCCCCCCCCCC)OC)C(=O)O1 (configuration not stated) [TENUIFOLIDE B] | 22.2 | 246 |
| CC(=O)O[C@H]1C(=O)[C@@]2(C)[C@H]([C@H](OC(=O)c3ccccc3)[C@]3(O)C[C@H](OC(=O)[C@H](O)[C@@H](NC(=O)c4ccccc4)c4ccccc4)C(C)=C1C3(C)C)[C@]1(OC(C)=O)CO[C@@H]1C[C@@H]2O [PACLITAXEL] | 6.32 | – |
